Assay results taken from publication PMC9742152 (ChemMedChem, 2022).
Like-named read-outs stand apart in the source and are kept apart here.

What was measured:
[1] = test system: MCF-7 breast cancer cells; assay: Anti-proliferative assay, MCF-7 cells; type: cell-based, human; conditions: read-out: GI50 MCF-7
Outline: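 MCF-7 cells kept at 37 °C, 5% CO2 in RPMI 1640 with 17% FBS, 2 mM L-glutamine and gentamicin, in full (not estrogen-deprived) media; seeded 5000 cells/well, grown 24 h without compound, then exposed to test compound at 10−9–10−4 M or vehicle. Cell protein measured by sulforhodamine B staining at 96 h; GI50 is the mean of two determinations.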

Bovine brain tubulin [2] = assay: Inhibition of tubulin assembly; type: biochemical; conditions: for IC50: read-out: Tubulin assembly IC50, 10 μM tubulin, mean ±SD
[3] = test system: MDA MB-231 breast cancer cells; assay: Anti-proliferative assay, MDA MB-231 cells; type: cell-based, human; conditions: read-out: GI50 MDA MB-231
Outline: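 MDA MB-231 cells kept at 37 °C, 5% CO2 in RPMI-1640 with 10% FBS, penicillin and streptomycin; seeded 8000 cells/well, allowed to adhere 24 h, then given test compound or vehicle. BrdU incorporation kit assay run at 48 h; signal expressed as percent of mean control to derive GI50; experiments in triplicate, mean of three determinations.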

SF-539 = assay: NCI 60-cell line assay, CNS SF-539; type: cell-based; conditions: read-out: GI50 CNS SF-539
HOP-62 = assay: NCI 60-cell line assay, Lung HOP-62; type: cell-based
HCT-116 = assay: NCI 60-cell line assay, Colon HCT-116; type: cell-based
NCI-60 cell line panel = assay: NCI 60-cell line assay, mean over whole panel; type: cell-based; conditions: for IC50: read-out: MGM (mean concentration that caused 50% growth inhibition in all 60 cell lines)
steroid sulfatase (STS) [4] = target: T1, steroid sulfatase (STS) (Homo sapiens, UniProt P08842); assay: In vitro cell-free sulfatase assay, JEG-3 lysate; type: biochemical
T1 sequence (P08842 22-583): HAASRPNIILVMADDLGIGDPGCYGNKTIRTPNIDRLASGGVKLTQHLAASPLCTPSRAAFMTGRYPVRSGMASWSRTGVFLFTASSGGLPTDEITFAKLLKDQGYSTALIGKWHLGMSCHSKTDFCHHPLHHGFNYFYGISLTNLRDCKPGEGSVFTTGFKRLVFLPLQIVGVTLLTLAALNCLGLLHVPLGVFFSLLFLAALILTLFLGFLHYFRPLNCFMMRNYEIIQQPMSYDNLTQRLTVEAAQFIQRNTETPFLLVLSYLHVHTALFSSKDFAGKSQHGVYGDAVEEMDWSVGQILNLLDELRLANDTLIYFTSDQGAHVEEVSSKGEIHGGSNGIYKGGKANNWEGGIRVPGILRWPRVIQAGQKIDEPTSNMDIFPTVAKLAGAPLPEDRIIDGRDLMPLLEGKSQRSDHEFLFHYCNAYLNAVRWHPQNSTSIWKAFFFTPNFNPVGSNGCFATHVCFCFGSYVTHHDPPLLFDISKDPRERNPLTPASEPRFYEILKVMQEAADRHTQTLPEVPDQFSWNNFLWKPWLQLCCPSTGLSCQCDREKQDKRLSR

OVCAR-3 = assay: NCI 60-cell line assay, Ovarian OVCAR-3; type: cell-based
UACC-62 = assay: NCI 60-cell line assay, Melanoma UACC-62; type: cell-based
[5] = Hydrolysis in wet DMSO-d6 at 25 °C followed by 1H NMR; conditions: for % hydrolysed (conversion into the phenol) after 30 days: wet DMSO-d6, room temperature, water/substrate ~60:1
SN12C = assay: NCI 60-cell line assay, Renal SN12C; type: cell-based; conditions: read-out: GI50 Renal SN12C
steroid sulfatase (STS) [6] = target: T1, steroid sulfatase (STS); assay: In vitro whole cell sulfatase assay, intact JEG-3 cells; type: cell-based
Bovine brain tubulin [7] = assay: Inhibition of [3H]colchicine binding to tubulin; conditions: 5 μM inhibitor, 5.0 μM [3H]colchicine, 1.0 μM tubulin, mean ±SD
[8] = cited from earlier work
[9] = Homo sapiens, HOP-62, read-out: GI50 Lung HOP-62
[10] = Homo sapiens, HCT-116, read-out: GI50 Colon HCT-116
[11] = Homo sapiens, OVCAR-3, read-out: GI50 Ovarian OVCAR-3
[12] = Homo sapiens, UACC-62, read-out: GI50 Melanoma UACC-62
[13] = wet DMSO-d6, 25 °C, 0 days, 1H NMR
[14] = wet DMSO-d6, 25 °C, 15 days, 1H NMR
[15] = wet DMSO-d6, 25 °C, 30 days, 1H NMR
[16] = MCF-7, full media, 96 h, mean of two determinations
[17] = NCI-60, mean of three determinations

C[C@]12CC[C@@H]3c4cc(OC(F)F)c(O)cc4CC[C@H]3[C@@H]1CCC2=O [Compound 15, 2-Difluoromethoxy-3-hydroxyestra-1,3,5(10)-trien-17-one]
GI50 ([1]; Homo sapiens, MCF7, 96 h): > 5000 nM
IC50 (Bovine brain tubulin [2]): > 20000 nM
GI50 ([3]; Homo sapiens, MDA-MB-231, 48 h): > 10000 nM

C[C@]12CC[C@@H]3c4cc(OC(F)F)c(O)cc4CC[C@H]3[C@@H]1CC[C@@H]2OS(N)(=O)=O [Compound 11, 2-Difluoromethoxy-3-hydroxy-17β-sulfamoyloxyestra-1,3,5(10)-triene]
GI50 (SF-539; Homo sapiens): 427 nM
GI50 (HOP-62; [9]): 648 nM
GI50 ([1]; Homo sapiens, MCF7, 96 h): > 5000 nM
GI50 (HCT-116; [10]): 375 nM
IC50 (NCI-60 cell line panel; 60 cell): 813 nM
IC50 (steroid sulfatase (STS) [4]): > 5000 nM
STS inhibition in JEG-3 lysate (in words) (steroid sulfatase (STS) [4]; JEG-3 lysate): inactive
GI50 (OVCAR-3; [11]): 383 nM
GI50 (UACC-62; [12]): 460 nM
IC50 (Bovine brain tubulin [2]): > 20000 nM
% of the compound in the reaction mixture, 0 days [5, 13]: 0%
% of the compound in the reaction mixture, 15 days [5, 14]: 68%
% of the compound in the reaction mixture, 30 days [5, 15]: 92%
GI50 ([3]; Homo sapiens, MDA-MB-231, 48 h): > 10000 nM
GI50 (SN12C; Homo sapiens, SN12C): 1220 nM

C[C@]12CC[C@@H]3c4cc(C(F)F)c(OS(N)(=O)=O)cc4CC[C@H]3[C@@H]1CCC2=O [Compound 23, 2-difluoromethylestrone sulfamate, reference compound]
times more potent than 16, whole cells (steroid sulfatase (STS) [6]; vs 16): about 100 times
times more potent than 16, JEG-3 lysate assay (steroid sulfatase (STS) [4]; vs 16): about 3 times
% of the compound in the reaction mixture, 0 days [5, 13]: 100%
% of the compound in the reaction mixture, 15 days [5, 14]: 24%
% of the compound in the reaction mixture, 30 days [5, 15]: 5%

C[C@]12CC[C@@H]3c4cc(OC(F)F)c(OS(N)(=O)=O)cc4CC[C@H]3[C@@H]1CC[C@@H]2O [Compound 12, 2-Difluoromethoxy-3-sulfamoyloxy-17β-hydroxyestra-1,3,5(10)-triene]
GI50 (SF-539; Homo sapiens): 313 nM
GI50 (HOP-62; [9]): 634 nM
GI50 ([1]; Homo sapiens, MCF7, 96 h): 1100 nM
GI50 (HCT-116; [10]): 406 nM
Colchicine binding (% Inhibition) (Bovine brain tubulin [7]): 22 ± 1%
IC50 (NCI-60 cell line panel; 60 cell): 646 nM
IC50 (steroid sulfatase (STS) [6]): 18.6 nM
IC50 (steroid sulfatase (STS) [4]): 75 nM
GI50 (OVCAR-3; [11]): 386 nM
GI50 (UACC-62; [12]): 498 nM
IC50 (Bovine brain tubulin [2]): 6600 ± 700 nM
GI50 ([3]; Homo sapiens, MDA-MB-231, 48 h): 1110 nM
GI50 (SN12C; Homo sapiens, SN12C): 692 nM

COc1ccc(/C=C\c2cc(OC)c(OC)c(OC)c2)cc1O [CA-4, combretastatin A-4, reference compound]
Colchicine binding (% Inhibition) (Bovine brain tubulin [7]): 98 ± 1%

COc1cc2c(cc1O)CC[C@@H]1[C@@H]2CC[C@]2(C)[C@@H](O)CC[C@@H]12 [Compound 1, 2-Methoxyestradiol, reference compound]
Colchicine binding (% Inhibition) (Bovine brain tubulin [7]): 36 ± 3%
IC50 (Bovine brain tubulin [2]): 8300 ± 800 nM
bioavailability [8]: ~1%

COc1cc2c(cc1OS(N)(=O)=O)CC[C@@H]1[C@@H]2CC[C@]2(C)[C@@H](OS(N)(=O)=O)CC[C@@H]12 [Compound 4, 2-methoxyestradiol-3,17-O,O-bissulfamate, reference compound]
GI50 [1, 16]: 520 nM
Colchicine binding (% Inhibition) (Bovine brain tubulin [7]): 33 ± 3%
IC50 (Bovine brain tubulin [2]): 2300 ± 100 nM
% of the compound in the reaction mixture, 0 days [5]: 100%
% of the compound in the reaction mixture, 15 days [5]: 81%
% of the compound in the reaction mixture, 30 days [5]: 69%
% hydrolysed (conversion into the phenol) after 30 days ([5]; 30 days): 31%
bioavailability [8]: ~85%

C[C@]12CC[C@@H]3c4cc(OC(F)F)c(O)cc4CC[C@H]3[C@@H]1CC[C@@H]2O [Compound 9, 2-Difluoromethoxy-3,17β-bis-hydroxyestra-1,3,5(10)-triene]
GI50 ([1]; Homo sapiens, MCF7, 96 h): 2600 nM
IC50 (Bovine brain tubulin [2]): 12400 ± 100 nM
GI50 ([3]; Homo sapiens, MDA-MB-231, 48 h): 3030 nM

C[C@]12CC[C@@H]3c4cc(OC(F)F)c(OS(N)(=O)=O)cc4CC[C@H]3[C@@H]1CCC2=O [Compound 16, 2-Difluoromethoxy-3-sulfamoyloxyestra-1,3,5(10)-trien-17-one]
GI50 ([1]; Homo sapiens, MCF7, 96 h): 580 nM
Colchicine binding (% Inhibition) (Bovine brain tubulin [7]): 32 ± 4%
IC50 (steroid sulfatase (STS) [6]): 5.6 nM
IC50 (steroid sulfatase (STS) [4]): 56 nM
IC50 (Bovine brain tubulin [2]): 4300 ± 200 nM
GI50 ([3]; Homo sapiens, MDA-MB-231, 48 h): 990 nM

C[C@]12CC[C@@H]3c4cc(OC(F)F)c(OS(N)(=O)=O)cc4CC[C@H]3[C@@H]1CC[C@@H]2OS(N)(=O)=O [Compound 10, 2-Difluoromethoxy-3–17β-bis-sulfamoyloxyestra-1,3,5(10)-triene]
GI50 (SF-539; [17]): 266 nM
GI50 (HOP-62; read-out: GI50 Lung HOP-62, NCI-60, mean of three determinations): 1980 nM
GI50 [1, 16]: 280 nM
GI50 (HCT-116; read-out: GI50 Colon HCT-116, NCI-60, mean of three determinations): 474 nM
Colchicine binding (% Inhibition) (Bovine brain tubulin [7]): 19 ± 0.5%
overall anti-proliferative activity in NCI 60-cell line panel (in words) (NCI-60 cell line panel; average GI50, NCI-60): sub-micromolar
IC50 (NCI-60 cell line panel; all 60 cell lines): 661 nM
GI50 (OVCAR-3; read-out: GI50 Ovarian OVCAR-3, NCI-60, mean of three determinations): 527 nM
GI50 (UACC-62; read-out: GI50 Melanoma UACC-62, NCI-60, mean of three determinations): 564 nM
IC50 (Bovine brain tubulin [2]): 3900 ± 500 nM
fold less active than CA-4 in tubulin assembly (Bovine brain tubulin [2]; vs CA-4): about 3 fold
% of the compound in the reaction mixture, 0 days [5, 13]: 100%
% of the compound in the reaction mixture, 15 days [5, 14]: 32%
% of the compound in the reaction mixture, 30 days [5, 15]: 8%
T1/2 of hydrolysis ([5]; wet DMSO-d6, estimated from Table 1): ~ 10 days
% hydrolysed (conversion into the phenol) after 30 days ([5]; 30 days): 92%
GI50 ([3]; MDA MB-231, 48 h, mean of three determinations): 740 nM
GI50 (SN12C; [17]): 567 nM

COc1cc2c(cc1O)CC[C@@H]1[C@@H]2CC[C@]2(C)[C@@H](OS(N)(=O)=O)CC[C@@H]12 [Compound 22]
% of the compound in the reaction mixture, 0 days [5, 13]: 0%
% of the compound in the reaction mixture, 15 days [5, 14]: 19%
% of the compound in the reaction mixture, 30 days [5, 15]: 31%
